# Data taken from ChEMBL document CHEMBL4406880, “Design, synthesis, and bioactivity of dihydropyrimidine derivatives as kinesin spindle protein inhibitors” (Bioorg Med Chem, 2019).
# Assays:
# Type in all cases: functional
# T47D = assay: Growth inhibition of human T47D cells assessed as growth percentage at 10 uM incubated for 48 hrs by sulforhodamine B assay relative to control; conditions: read-out: Activity
# Outline: (§1)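 NCI-60 single-dose screen. Cells were grown in RPMI 1640 with 5% FBS and 2 mM L-glutamine and plated at 5,000–40,000 cells/well. After an overnight preincubation at 37 °C in 5% CO2, compound was added at a final 10 µM from a DMSO stock, with DMSO/PBS controls. After 48 h, cells were TCA-fixed and stained with 0.4% SRB, and absorbance was read at 515 nm. Growth is given as a percentage of untreated control.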
# OVCAR-5 = assay: Growth inhibition of human OVCAR5 cells assessed as growth percentage at 10 uM incubated for 48 hrs by sulforhodamine B assay relative to control; conditions: OVCAR-5, 48 h, read-out: Activity; outline: as §1
# IGROV-1 = assay: Growth inhibition of human IGROV1 cells assessed as growth percentage at 10 uM incubated for 48 hrs by sulforhodamine B assay relative to control; conditions: IGROV-1, 48 h, read-out: Activity
# Outline: (§2)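 NCI-60 one-dose screen. Cells in RPMI 1640 with 5% FBS and 2 mM L-glutamine, seeded at 5,000–40,000 cells/well according to doubling time, and preincubated overnight at 37 °C, 5% CO2. A time-zero plate was TCA-fixed at drug addition. Compound from DMSO stock, final 10 µM, 48 h; DMSO vehicle controls. Fixation with TCA, 10% final (16% for suspension cells). SRB stain, Tris solubilization, A515. Result given as % growth versus untreated cells.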
# TK-10 = assay: Growth inhibition of human TK10 cells assessed as growth percentage at 10 uM incubated for 48 hrs by sulforhodamine B assay relative to control; conditions: TK-10, 48 h, read-out: Activity; outline: as §1
# Malme-3M = assay: Growth inhibition of human MALME-3M cells assessed as growth percentage at 10 uM incubated for 48 hrs by sulforhodamine B assay relative to control; conditions: read-out: Activity; outline: as §2
# HCC 2998 = assay: Growth inhibition of human HCC2998 cells assessed as growth percentage at 10 uM incubated for 48 hrs by sulforhodamine B assay relative to control; conditions: HCC 2998, 48 h, read-out: Activity
# Outline: (§3)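 NCI-60 one-dose screen: cells in RPMI 1640 with 5% FBS and 2 mM L-glutamine, plated at 5,000–40,000 cells/well and preincubated 24 h at 37 °C, 5% CO2. Compound is added from a DMSO stock to a final 10 µM and incubated 48 h. Cells are TCA-fixed and stained with sulforhodamine B, read at 515 nm. Output is % growth versus untreated control, with a time-zero plate.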
# SF-268 = assay: Growth inhibition of human SF268 cells assessed as growth percentage at 10 uM incubated for 48 hrs by sulforhodamine B assay relative to control; conditions: SF-268, 48 h, read-out: Activity; outline: as §1
# MCF7 = assay: Growth inhibition of human MCF7 cells assessed as growth percentage at 10 uM incubated for 48 hrs by sulforhodamine B assay relative to control; conditions: MCF7, 48 h, read-out: Activity; outline: as §2
# UO-31 = assay: Growth inhibition of human UO31 cells assessed as growth percentage at 10 uM incubated for 48 hrs by sulforhodamine B assay relative to control; conditions: UO-31, 48 h, read-out: Activity; outline: as §1
# EKVX = assay: Growth inhibition of human EKVX cells assessed as growth percentage at 10 uM incubated for 48 hrs by sulforhodamine B assay relative to control; conditions: read-out: Activity; outline: as §3
# M14 = assay: Growth inhibition of human M14 cells assessed as growth percentage at 10 uM incubated for 48 hrs by sulforhodamine B assay relative to control; conditions: M14, 48 h, read-out: Activity; outline: as §2
# SF-539 = assay: Growth inhibition of human SF539 cells assessed as growth percentage at 10 uM incubated for 48 hrs by sulforhodamine B assay relative to control; conditions: SF-539, 48 h, read-out: Activity; outline: as §1
# HOP-92 = assay: Growth inhibition of human HOP92 cells assessed as growth percentage at 10 uM incubated for 48 hrs by sulforhodamine B assay relative to control; conditions: HOP-92, 48 h, read-out: Activity; outline: as §2
# A549 = assay: Growth inhibition of human A549/ATCC cells assessed as growth percentage at 10 uM incubated for 48 hrs by sulforhodamine B assay relative to control; conditions: A549, 48 h, read-out: Activity; outline: as §3
# 786-0 = assay: Growth inhibition of human 786-0 cells assessed as growth percentage at 10 uM incubated for 48 hrs by sulforhodamine B assay relative to control; conditions: 786-0, 48 h, read-out: Activity; outline: as §3
# NCI/ADR-RES = assay: Growth inhibition of human NCI/ADR-RES cells assessed as growth percentage at 10 uM incubated for 48 hrs by sulforhodamine B assay relative to control; conditions: read-out: Activity; outline: as §2
# NCI-H23 = assay: Growth inhibition of human NCI-H23 cells assessed as growth percentage at 10 uM incubated for 48 hrs by sulforhodamine B assay relative to control; conditions: NCI-H23, 48 h, read-out: Activity; outline: as §2
# SNB-75 = assay: Growth inhibition of human SNB75 cells assessed as growth percentage at 10 uM incubated for 48 hrs by sulforhodamine B assay relative to control; conditions: SNB-75, 48 h, read-out: Activity; outline: as §1
# CAKI-1 = assay: Growth inhibition of human Caki1 cells assessed as growth percentage at 10 uM incubated for 48 hrs by sulforhodamine B assay relative to control; conditions: CAKI-1, 48 h, read-out: Activity; outline: as §3
# MDA-MB-468 = assay: Growth inhibition of human MDA-MB-468 cells assessed as growth percentage at 10 uM incubated for 48 hrs by sulforhodamine B assay relative to control; conditions: MDA-MB-468, 48 h, read-out: Activity; outline: as §2
# HCT-15 = assay: Growth inhibition of human HCT15 cells assessed as growth percentage at 10 uM incubated for 48 hrs by sulforhodamine B assay relative to control; conditions: HCT-15, 48 h, read-out: Activity; outline: as §3
# KM12 = assay: Growth inhibition of human KM12 cells assessed as growth percentage at 10 uM incubated for 48 hrs by sulforhodamine B assay relative to control; conditions: KM12, 48 h, read-out: Activity; outline: as §2
# K562 = assay: Growth inhibition of human K562 cells assessed as growth percentage at 10 uM incubated for 48 hrs by sulforhodamine B assay relative to control; conditions: K562, 48 h, read-out: Activity; outline: as §2
# NCI-H226 = assay: Growth inhibition of human NCI-H226 cells assessed as growth percentage at 10 uM incubated for 48 hrs by sulforhodamine B assay relative to control; conditions: NCI-H226, 48 h, read-out: Activity; outline: as §2
# MDA-MB-435 = assay: Growth inhibition of human MDA-MB-435 cells assessed as growth percentage at 10 uM incubated for 48 hrs by sulforhodamine B assay relative to control; conditions: MDA-MB-435, 48 h, read-out: Activity; outline: as §2
# RXF 393 = assay: Growth inhibition of human RXF393 cells assessed as growth percentage at 10 uM incubated for 48 hrs by sulforhodamine B assay relative to control; conditions: RXF 393, 48 h, read-out: Activity; outline: as §1
Compound,growth at 10 µM (T47D),growth at 10 µM (OVCAR-5),growth at 10 µM (IGROV-1),growth at 10 µM (TK-10),growth at 10 µM (Malme-3M),growth at 10 µM (HCC 2998),growth at 10 µM (SF-268),growth at 10 µM (MCF7),growth at 10 µM (UO-31),growth at 10 µM (EKVX),growth at 10 µM (M14),growth at 10 µM (SF-539),growth at 10 µM (HOP-92),growth at 10 µM (A549),growth at 10 µM (786-0),growth at 10 µM (NCI/ADR-RES),growth at 10 µM (NCI-H23),growth at 10 µM (SNB-75),growth at 10 µM (CAKI-1),growth at 10 µM (MDA-MB-468),other results
CC1=C(C(=O)OCC(C)C)C(c2ccc3c(c2)OCO3)NC(=S)N1 (racemic),81.9%,105%,97.9%,101%,105%,112%,97.8%,98.6%,89.4%,104%,120%,109%,103%,99%,104%,96.7%,99.5%,94.1%,86.6%,94.6%,growth at 10 µM (HCT-15): 100%; growth at 10 µM (KM12): 99.1%; growth at 10 µM (K562): 90.7%; growth at 10 µM (NCI-H226): 97.1%; growth at 10 µM (MDA-MB-435): 103%; growth at 10 µM (RXF 393): 100%
CC1=C(C(=O)OCc2ccccc2)C(c2ccc3c(c2)OCO3)NC(=O)N1 (racemic),89.2%,106%,97.2%,101%,101%,116%,99.8%,101%,83.1%,95.8%,97.4%,97.8%,92.3%,106%,99.1%,97.7%,101%,96%,89.5%,92%,growth at 10 µM (HCT-15): 98.1%; growth at 10 µM (KM12): 105%; growth at 10 µM (K562): 107%; growth at 10 µM (NCI-H226): 95.9%; growth at 10 µM (MDA-MB-435): 103%; growth at 10 µM (RXF 393): 102%
CC1=C(C(=O)c2ccccc2)C(c2ccc3c(c2)OCO3)NC(=S)N1 (racemic),67.9%,72.5%,46.1%,66%,54.5%,62.2%,75.8%,22%,55.7%,73.5%,34.6%,36.4%,92.3%,40.3%,58.9%,43.3%,48%,-1.4%,35.6%,54.3%,growth at 10 µM (HCT-15): 33.7%; growth at 10 µM (KM12): 20%; growth at 10 µM (K562): 24.6%; growth at 10 µM (NCI-H226): 66.5%; growth at 10 µM (MDA-MB-435): -49.5%; growth at 10 µM (RXF 393): 59.5%
